# Molecular target: T1, Amine oxidase [flavin-containing] B (Rattus norvegicus, UniProt P19643)
# T1 sequence (P19643 whole entry): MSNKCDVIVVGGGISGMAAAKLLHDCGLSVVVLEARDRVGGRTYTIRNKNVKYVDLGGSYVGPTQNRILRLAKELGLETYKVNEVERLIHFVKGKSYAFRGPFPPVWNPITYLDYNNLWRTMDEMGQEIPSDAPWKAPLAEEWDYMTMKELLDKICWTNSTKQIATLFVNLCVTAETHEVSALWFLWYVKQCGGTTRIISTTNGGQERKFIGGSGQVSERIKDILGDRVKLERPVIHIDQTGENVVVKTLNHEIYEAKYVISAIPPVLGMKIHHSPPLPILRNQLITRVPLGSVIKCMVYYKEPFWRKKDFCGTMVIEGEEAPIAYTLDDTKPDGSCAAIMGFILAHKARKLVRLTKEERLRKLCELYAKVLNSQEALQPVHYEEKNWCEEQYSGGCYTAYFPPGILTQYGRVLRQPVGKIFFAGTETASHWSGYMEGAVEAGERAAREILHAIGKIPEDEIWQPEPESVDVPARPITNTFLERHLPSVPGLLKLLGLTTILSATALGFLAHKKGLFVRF
# Assay: Compound was evaluated for the time-dependence inhibition of MAO-B at 0 minute pre-incubation periods; call rule not given here
# How it was run: (§1)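 Male Sprague-Dawley rat brain crude mitochondrial fraction, MAO B. Drug preincubated with enzyme at 37 °C for 0, 20, 30 or 60 min, then radiochemical assay with 5 μM [14C]PEA at pH 7.4. IC50 read graphically from 9–12 concentrations; three experiments in duplicate.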
row,Structure (SMILES),IC50 [nM]
1,O=c1oc(-c2ccc(OCc3ccccc3)cc2)nn1CCO,33
2,N#CCCn1nc(-c2ccc(OCc3ccccc3)cc2)oc1=S,47

# Molecular target: T1, Amine oxidase [flavin-containing] B
# Assay: Compound was evaluated for the time-dependence inhibition of MAO-B at 20 minutes pre-incubation periods
# How it was run: as §1
row,Structure (SMILES),IC50 [nM]
1,O=c1oc(-c2ccc(OCc3ccccc3)cc2)nn1CCO,4.6
2,N#CCCn1nc(-c2ccc(OCc3ccccc3)cc2)oc1=S,6.6

# Molecular target: T1, Amine oxidase [flavin-containing] B
# Assay: Compound was evaluated for the time-dependence inhibition of MAO-B at 30 minutes pre-incubation periods
# How it was run: as §1
row,Structure (SMILES),IC50 [nM]
1,O=c1oc(-c2ccc(OCc3ccccc3)cc2)nn1CCO,4.4
2,N#CCCn1nc(-c2ccc(OCc3ccccc3)cc2)oc1=S,4.7

# Molecular target: T1, Amine oxidase [flavin-containing] B
# Assay: Compound was evaluated for the time-dependence inhibition of MAO-B at 60 minutes preincubation periods
# How it was run: as §1
row,Structure (SMILES),IC50 [nM]
1,O=c1oc(-c2ccc(OCc3ccccc3)cc2)nn1CCO,4.6
2,N#CCCn1nc(-c2ccc(OCc3ccccc3)cc2)oc1=S,3.7

# Molecular target: T1, Amine oxidase [flavin-containing] B
# Assay: In vitro inhibitory activity on rat brain MAO-B.
# How it was run: (§2)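 Radiochemical assay at 37 °C, pH 7.4: MAO A with 10 μM [14C]5-HT, MAO B with 5 μM [14C]PEA. Drug preincubated 20 min with enzyme. Three experiments in duplicate.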
row,IC50 [nM],Structure (SMILES)
1,5500,N#CCCn1nc(-c2ccc(OCc3ccc([N+](=O)[O-])cc3)cc2)oc1=O
2,12,N#CCCn1nc(-c2ccc(OCc3cccc(Cl)c3)cc2)oc1=O
3,100,COc1cccc(COc2ccc(-c3nn(CCC#N)c(=S)o3)cc2)c1
4,690,N#CCCn1nc(-c2ccc(OCc3ccc(Cl)cc3)cc2)oc1=S
5,29,COc1cccc(COc2ccc(-c3nn(CCC#N)c(=O)o3)cc2)c1
6,4300,N#CCCn1nc(-c2ccc(OCc3ccc([N+](=O)[O-])cc3)cc2)oc1=S

# The remaining lines, values behind:
row,Structure (SMILES),IC50 [nM]
1,COc1cccc(COc2ccc(C3=NN(CCC#N)C(=O)CO3)cc2)c1,68
2,N#CCn1nc(-c2ccc(OCc3ccccc3)cc2)oc1=O,60
3,COc1ccc(COc2ccc(C3=NN(CCC#N)C(=O)CO3)cc2)cc1,88
4,N#CCCN1N=C(c2ccc(OCc3ccccc3)cc2)OCC1=O,18
5,N#CCCN1N=C(c2ccc(OCc3ccc(Cl)cc3)cc2)OCC1=O,100
6,N#CCCCCn1nc(-c2ccc(OCc3ccccc3)cc2)oc1=O,490
7,O=c1oc(-c2ccc(OCc3ccccc3)cc2)nn1CCO,3.7
8,Cc1ccc(COc2ccc(C3=NN(CCC#N)C(=O)CO3)cc2)cc1,320
9,CC(C#N)n1nc(-c2ccc(OCc3ccccc3)cc2)oc1=O (stereo not drawn),48000
10,N#CCCn1nc(-c2ccc(OCc3ccccc3)cc2)oc1=S,4.4

# Molecular target: T1, Amine oxidase [flavin-containing] B
# Assay: Ex-Vivo Time course of evaluation for the percentage inhibition of MAO-B for 1 hr at single dose 5 mg/kg through oral gavage
# Assay type: organism-based
# Parameters: dose 5 mg/kg, route oral
# How it was run: (§3)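 Fasted male Sprague-Dawley rats (150 g) dosed orally by gavage, drug suspended in Tween 80 plus 0.5% methylcellulose; vehicle controls. The 100 mg/kg arm was dosed daily for 9 days. Four rats per time point; brains frozen and homogenized in 0.1 M phosphate pH 7.4. Assayed at 37 °C with 8 μM [14C]PEA for 1 min; toluene/ethyl acetate extraction. Percent inhibition vs control, mean ± SEM.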
row,Structure (SMILES),inhibition at 5 mg/kg [%]
1,N#CCCN1N=C(c2ccc(OCc3ccccc3)cc2)OCC1=O,31
2,O=c1oc(-c2ccc(OCc3ccccc3)cc2)nn1CCO,82
3,N#CCCn1nc(-c2ccc(OCc3ccccc3)cc2)oc1=S,84

# Molecular target: T1, Amine oxidase [flavin-containing] B
# Assay: Ex-Vivo Time course of evaluation for the percentage inhibition of MAO-B for 1 hr at single dose 5 mg/kg through oral gavage (p<0.001)
# Assay type: organism-based
# Parameters: dose 5 mg/kg, route oral
# How it was run: as §3
row,Structure (SMILES),inhibition at 5 mg/kg [%]
1,N#CCCn1nc(-c2ccc(OCc3cccc(Cl)c3)cc2)oc1=O,36

# Molecular target: T1, Amine oxidase [flavin-containing] B
# Assay: Ex-Vivo Time course of evaluation for the percentage inhibition of MAO-B for 1 hr at single dose 5 mg/kg through oral gavage (p<0.01)
# Assay type: organism-based
# Parameters: dose 5 mg/kg, route oral
# How it was run: as §3
row,Structure (SMILES),inhibition at 5 mg/kg [%]
1,COc1cccc(COc2ccc(-c3nn(CCC#N)c(=O)o3)cc2)c1,19

# Molecular target: T1, Amine oxidase [flavin-containing] B
# Assay: Ex-Vivo Time course of evaluation for the percentage inhibition of MAO-B for 4 hr at single dose 5 mg/kg through oral gavage [p<0.05 (Bonferroni''s test)]
# Assay type: organism-based
# Parameters: dose 5 mg/kg, route oral
# How it was run: as §3
row,Structure (SMILES),inhibition at 5 mg/kg [%]
1,N#CCCn1nc(-c2ccc(OCc3cccc(Cl)c3)cc2)oc1=O,29

# Molecular target: T2, Amine oxidase [flavin-containing] A (Rattus norvegicus, UniProt P21396)
# T2 sequence (P21396 whole entry): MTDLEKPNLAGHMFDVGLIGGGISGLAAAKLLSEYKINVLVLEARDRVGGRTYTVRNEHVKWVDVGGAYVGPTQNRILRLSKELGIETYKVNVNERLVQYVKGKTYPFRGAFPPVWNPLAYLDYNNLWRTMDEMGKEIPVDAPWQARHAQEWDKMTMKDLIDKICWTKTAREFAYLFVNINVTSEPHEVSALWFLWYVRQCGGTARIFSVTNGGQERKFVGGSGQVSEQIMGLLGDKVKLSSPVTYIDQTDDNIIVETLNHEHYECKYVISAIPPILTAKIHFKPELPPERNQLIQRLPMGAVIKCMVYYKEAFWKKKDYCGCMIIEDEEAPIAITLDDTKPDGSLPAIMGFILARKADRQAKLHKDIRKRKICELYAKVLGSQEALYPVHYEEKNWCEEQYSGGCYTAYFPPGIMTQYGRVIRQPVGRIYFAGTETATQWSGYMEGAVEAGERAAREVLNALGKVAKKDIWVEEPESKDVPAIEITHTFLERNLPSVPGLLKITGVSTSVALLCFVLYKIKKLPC
# Assay: Compound was evaluated for the time-dependence inhibition of MAO-A at 60 minutes of preincubated period. values are same with or without pre-incubation
row,Structure (SMILES),IC50 [nM]
1,O=c1oc(-c2ccc(OCc3ccccc3)cc2)nn1CCO,140000
2,N#CCCn1nc(-c2ccc(OCc3ccccc3)cc2)oc1=S,12000

# Molecular target: T2, Amine oxidase [flavin-containing] A
# Assay: In vitro inhibitory activity on rat brain by monoamine oxidase A (MAO-A)
# How it was run: as §2
row,IC50 [nM],Structure (SMILES)
1,11000,N#CCCn1nc(-c2ccc(OCc3ccc([N+](=O)[O-])cc3)cc2)oc1=O
2,7400,N#CCCn1nc(-c2ccc(OCc3cccc(Cl)c3)cc2)oc1=O
3,8100,COc1cccc(COc2ccc(-c3nn(CCC#N)c(=S)o3)cc2)c1
4,2700,N#CCCn1nc(-c2ccc(OCc3ccc(Cl)cc3)cc2)oc1=S
5,19000,COc1cccc(COc2ccc(-c3nn(CCC#N)c(=O)o3)cc2)c1
6,2600,N#CCCn1nc(-c2ccc(OCc3ccc([N+](=O)[O-])cc3)cc2)oc1=S

# Continued, compound first:
row,Structure (SMILES),IC50 [nM]
1,COc1cccc(COc2ccc(C3=NN(CCC#N)C(=O)CO3)cc2)c1,32000
2,COc1ccc(COc2ccc(C3=NN(CCC#N)C(=O)CO3)cc2)cc1,45000
3,N#CCCN1N=C(c2ccc(OCc3ccccc3)cc2)OCC1=O,160000
4,N#CCCN1N=C(c2ccc(OCc3ccc(Cl)cc3)cc2)OCC1=O,3400
5,O=c1oc(-c2ccc(OCc3ccccc3)cc2)nn1CCO,140000
6,Cc1ccc(COc2ccc(C3=NN(CCC#N)C(=O)CO3)cc2)cc1,250000
7,N#CCCn1nc(-c2ccc(OCc3ccccc3)cc2)oc1=S,12000

# Molecular target: T1, Amine oxidase [flavin-containing] B
# Assay: Ex-Vivo percentage inhibition of MAO-B after 24 hr single 5 mg/kg dose by oral gavage
# Assay type: organism-based
# Parameters: dose 5 mg/kg, route oral
# How it was run: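 Ex vivo oral gavage in fasted male Sprague-Dawley rats (Tween 80 / 0.5% methylcellulose), four rats per group. Brain homogenate taken 24 h after dosing. MAO B assayed with 8 μM [14C]PEA, 1 min at 37 °C; percent inhibition vs vehicle control.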
row,inhibition at 5 mg/kg [%],Structure (SMILES)
1,-7,N#CCCn1nc(-c2ccc(OCc3cccc(Cl)c3)cc2)oc1=O
2,-3,COc1cccc(COc2ccc(-c3nn(CCC#N)c(=O)o3)cc2)c1

# Second part, the compound before the results:
row,Structure (SMILES),inhibition at 5 mg/kg [%]
1,N#CCCN1N=C(c2ccc(OCc3ccccc3)cc2)OCC1=O,23
2,O=c1oc(-c2ccc(OCc3ccccc3)cc2)nn1CCO,8
3,N#CCCn1nc(-c2ccc(OCc3ccccc3)cc2)oc1=S,21

# Molecular target: T2, Amine oxidase [flavin-containing] A
# Assay: In Vitro evaluation for the inhibitory activity on rat brain by MAO-A at 100 uM; No Inhibition
# How it was run: (§4)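 Male Sprague-Dawley rat brain crude mitochondrial fraction, 0.195 mg protein/mL. Radiochemical assay at 37 °C, pH 7.4: MAO A with 10 μM [14C]5-HT, MAO B with 5 μM [14C]PEA. Drug preincubated 20 min with enzyme. […] Three experiments in duplicate.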
row,Structure (SMILES),IC50
1,N#CCn1nc(-c2ccc(OCc3ccccc3)cc2)oc1=O,Not Active
2,N#CCCCCn1nc(-c2ccc(OCc3ccccc3)cc2)oc1=O,Not Active

# Molecular target: T2, Amine oxidase [flavin-containing] A
# Assay: In Vitro evaluation for the inhibitory activity on rat brain by MAO-A at 100 uM
# How it was run: as §4
row,Structure (SMILES),inhibition at 100 µM [%]
1,CC(C#N)n1nc(-c2ccc(OCc3ccccc3)cc2)oc1=O (stereo not drawn),4

# Molecular target: T1, Amine oxidase [flavin-containing] B
# Assay: Ex-Vivo Time course of evaluation for the percentage inhibition of MAO-B for 0.5 hr at single dose 5 mg/kg through oral gavage
# Assay type: organism-based
# Parameters: dose 5 mg/kg, route oral
# How it was run: as §3
row,inhibition at 5 mg/kg [%],Structure (SMILES)
1,1,N#CCCn1nc(-c2ccc(OCc3cccc(Cl)c3)cc2)oc1=O
2,12,COc1cccc(COc2ccc(-c3nn(CCC#N)c(=O)o3)cc2)c1

# The remaining lines, values behind:
row,Structure (SMILES),inhibition at 5 mg/kg [%]
1,N#CCCN1N=C(c2ccc(OCc3ccccc3)cc2)OCC1=O,21
2,O=c1oc(-c2ccc(OCc3ccccc3)cc2)nn1CCO,65
3,N#CCCn1nc(-c2ccc(OCc3ccccc3)cc2)oc1=S,68

# Molecular target: T1, Amine oxidase [flavin-containing] B
# Assay: Ex-Vivo Time course of evaluation for the percentage inhibition of MAO-B for 48 hr at single dose 5 mg/kg through oral gavage
# Assay type: organism-based
# Parameters: dose 5 mg/kg, route oral
# How it was run: as §3
row,inhibition at 5 mg/kg [%],Structure (SMILES)
1,4,N#CCCn1nc(-c2ccc(OCc3cccc(Cl)c3)cc2)oc1=O
2,-7,COc1cccc(COc2ccc(-c3nn(CCC#N)c(=O)o3)cc2)c1

# Continued, compound first:
row,Structure (SMILES),inhibition at 5 mg/kg [%]
1,N#CCCN1N=C(c2ccc(OCc3ccccc3)cc2)OCC1=O,16
2,N#CCCn1nc(-c2ccc(OCc3ccccc3)cc2)oc1=S,8

# Molecular target: T1, Amine oxidase [flavin-containing] B
# Assay: Ex-Vivo Time course of evaluation for the percentage inhibition of MAO-B for 4 hr at single dose 5 mg/kg through oral gavage
# Assay type: organism-based
# Parameters: dose 5 mg/kg, route oral
# How it was run: as §3
row,Structure (SMILES),inhibition at 5 mg/kg [%]
1,N#CCCN1N=C(c2ccc(OCc3ccccc3)cc2)OCC1=O,22
2,COc1cccc(COc2ccc(-c3nn(CCC#N)c(=O)o3)cc2)c1,6
3,O=c1oc(-c2ccc(OCc3ccccc3)cc2)nn1CCO,70
4,N#CCCn1nc(-c2ccc(OCc3ccccc3)cc2)oc1=S,74

# System: not listed separately
# Assay: Selectivity for B form was estimated by the ratio of IC50 (MAO A) at 60 min to that of (MAO B)
row,Structure (SMILES),Selectivity
1,O=c1oc(-c2ccc(OCc3ccccc3)cc2)nn1CCO,30400
2,N#CCCn1nc(-c2ccc(OCc3ccccc3)cc2)oc1=S,3200

# From ChEMBL document CHEMBL1126975 (J Med Chem, 1993)
